The source of these data is ChEMBL document CHEMBL1671695, “Specificity of induction of the vanA and vanB operons in vancomycin-resistant enterococci by telavancin” (Antimicrob Agents Chemother, 2010).

Values after ≈ are worked out from the molar mass of the structure shown. Active and inactive are the calls of the source. The rule behind the calls is not given here.

In experiment [1] the test system is Enterococcus faecalis. Kind of experiment: Induction of VanA activity in Enterococcus faecalis ATCC 51299 expressing Van B gene assessed as UDP-MurNAc-pentapeptide profile at 0.1 ug/ml […]. It is filed as functional. In short, it runs like this: (§1)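 Ramoplanin (3 μg/ml) was then added for 15 min. Cytoplasmic precursors were extracted with 8% TCA (15 min, 4°C), desalted and analysed by HPLC. Each precursor (tetrapeptide, pentapeptide, pentadepsipeptide) is expressed as a percentage of total late precursors from integrated peak areas.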

The subject of experiment [2] is Enterococcus faecalis. Kind of experiment: Induction of VanA activity in vancomycin susceptible Enterococcus faecalis BM4110 assessed as UDP-MurNAc-pentapeptide profile at 0.1 ug/ml […]. It is filed as functional. Put shortly: as §1
The subject of experiment [3] is Enterococcus faecalis. As to the kind of experiment: Induction of VanA activity in Enterococcus faecalis ATCC 51575 expressing Van B gene assessed as UDP-MurNAc-pentapeptide profile at 0.1 ug/ml […]. It is filed as functional.
The test system of experiment [4] is Enterococcus faecium. As to the kind of experiment: Antimicrobial activity against Enterococcus faecium ATCC 51559 by broth microdilution method. It is filed as functional. Put shortly: (§2)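 Broth microdilution MIC per CLSI-approved methods; strains maintained on tryptic soy agar with 5% sheep blood at 37°C.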
Experiment [5] relates to Enterococcus faecalis. As to the kind of experiment: Induction of VanX activity in Enterococcus faecalis ATCC 51299 expressing Van B gene at 0.3 times MIC by high-performance liquid chromatography. It is filed as functional, organism-based.
Experiment [6] has as its system Enterococcus faecium. Kind of experiment: Induction of VanX activity in Enterococcus faecium ATCC 51559 expressing Van A gene assessed as UDP-MurNAc-depsipeptide profile at 4 ug/ml […]. It is filed as functional. In short, it runs like this:
as §1

In experiment [7] the test system is Enterococcus faecium. Kind of experiment: Induction of VanA activity in Enterococcus faecium ATCC 51559 expressing Van A gene assessed as UDP-MurNAc-tetrapeptide profile at 4 ug/ml […]. It is filed as functional. In short, it runs like this: as §1
Experiment [8] concerns Enterococcus faecalis. Kind of experiment: Antimicrobial activity against Enterococcus faecalis ATCC 51299 by broth microdilution method. It is filed as functional. In short, it runs like this:
as §2

The test system of experiment [9] is Enterococcus faecalis. As to the kind of experiment: Induction of VanX activity in Enterococcus faecalis BM4110 expressing VanA and harboring transposon tn1546 at 0.4 times MIC by Western blotting relative to uninduced control. It is filed as functional. In short, it runs like this:
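Cells grown in BHI at 37°C with telavancin, harvested and treated with mutanolysin, then sonicated. Soluble extract (35 ng protein) was run on a 4–12% polyacrylamide gel and transferred to PVDF. Blot probed with affinity-purified polyclonal anti-VanX (1/5,000), then IRDye 800CW goat anti-rabbit IgG (1/10,000), with infrared fluorescence detection. VanX amount expressed relative to basal level without antibiotic.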

Experiment [10] relates to Enterococcus faecalis. As to the kind of experiment: Induction of VanA activity in vancomycin susceptible Enterococcus faecalis BM4110 harboring Van A gene assessed as UDP-MurNAc-tetrapeptide profile at 4 ug/ml […]. It is filed as functional. Put shortly:
(§3)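 Ramoplanin (3 μg/ml) was then added for 15 min. Cytoplasmic precursors were extracted with 8% trichloroacetic acid (15 min, 4°C), desalted and run on HPLC. Each precursor is given as % of total late precursors (tetrapeptide, pentapeptide, pentadepsipeptide) from integrated peak areas.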

For experiment [11], the system named is Enterococcus faecalis. Kind of experiment: Induction of VanX activity in Enterococcus faecalis ATCC 51575 expressing Van B gene at 0.3 times MIC by high-performance liquid chromatography. It is filed as functional, organism-based.
For experiment [12], the system named is Enterococcus faecium. Kind of experiment: Induction of VanA activity in Enterococcus faecium ATCC 51559 expressing Van A gene assessed as UDP-MurNAc-pentapeptide profile at 4 ug/ml […]. It is filed as functional. Put shortly: as §1
The test system of experiment [13] is Enterococcus faecalis. Kind of experiment: Antimicrobial activity against Enterococcus faecalis ATCC 51575 by broth microdilution method. It is filed as functional. Put shortly: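 Strains were grown on TSA with 5% sheep blood at 37°C. MIC was determined by broth microdilution following CLSI methods.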
For experiment [14], the system named is Enterococcus faecalis. As to the kind of experiment: Induction of VanX activity in vancomycin susceptible Enterococcus faecalis BM4110 harboring Van A gene assessed as UDP-MurNAc-depsipeptide profile at 4 ug/ml […]. It is filed as functional. Put shortly: as §3
For experiment [15], the system named is Enterococcus faecalis. As to the kind of experiment: Antimicrobial activity against streptomycin-resistant, vancomycin-susceptible Enterococcus faecalis BM4110 by broth microdilution method. It is filed as functional. Put shortly:
as §2

Experiment [16] concerns Enterococcus faecalis. As to the kind of experiment: Antimicrobial activity against Enterococcus faecalis BM4110 expressing VanA and harboring transposon tn1546 by broth microdilution method. It is filed as functional. Put shortly:
as §2

The subject of experiment [17] is Enterococcus faecalis. As to the kind of experiment: Induction of D,D-dipeptidase activity in Enterococcus faecalis BM4110 expressing VanA and harboring transposon tn1546 at 0.4 times MIC by Western blotting relative to uninduced control. It is filed as functional.
Experiment [18] deals with Enterococcus faecium. Kind of experiment: Induction of VanX activity in Enterococcus faecium ATCC 51559 expressing Van A gene by high-performance liquid chromatography. It is filed as functional, organism-based.
The test system of experiment [19] is Enterococcus faecalis. Kind of experiment: Induction of VanX activity in vancomycin susceptible Enterococcus faecalis BM4110 harboring Van A gene assessed as UDP-MurNAc-depsipeptide profile at 64 ug/ml […]. It is filed as functional. Put shortly: as §3
In experiment [20] the test system is Enterococcus faecalis. As to the kind of experiment: Induction of VanA activity in Enterococcus faecalis ATCC 51575 expressing Van B gene assessed as UDP-MurNAc-pentapeptide profile at 16 ug/ml […]. It is filed as functional. Put shortly: as §3
Experiment [21] concerns the target T1, D-alanyl-D-alanine dipeptidase (Enterococcus faecium, UniProt Q06241).
T1 sequence (Q06241 whole entry): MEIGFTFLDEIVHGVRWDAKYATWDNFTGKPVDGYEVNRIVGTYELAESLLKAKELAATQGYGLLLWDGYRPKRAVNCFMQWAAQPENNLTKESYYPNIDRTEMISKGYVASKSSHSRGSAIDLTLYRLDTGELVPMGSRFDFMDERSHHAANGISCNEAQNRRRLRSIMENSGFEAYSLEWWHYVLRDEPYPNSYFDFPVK
Kind of experiment: Inhibition of D,D-dipeptidase activity Van X in Enterococcus faecium ATCC 51559 using D-alanyl-(R)-phenylthioglycine substrate. In short, it runs like this: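 Continuous DTNB-coupled VanX assay on soluble extract (100 mM Tris pH 7.5, 412 nm, 22°C). d-Alanyl-(R)-phenylthioglycine was 0.125–0.75 mM and the phosphonamidate inhibitor N-[(1-aminoethyl)hydroxyphosphinyl]-d-alanine 25–324 μM. Ki came from fitting initial rates to a competitive inhibition model.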

Experiment [22] relates to Enterococcus faecium. As to the kind of experiment: Induction of VanX activity in Enterococcus faecium ATCC 51559 expressing Van A gene assessed as UDP-MurNAc-depsipeptide profile at 64 ug/ml […]. It is filed as functional. Put shortly: as §3
Experiment [23] deals with Enterococcus faecalis. As to the kind of experiment: Induction of VanX activity in Enterococcus faecalis ATCC 51299 expressing Van B gene assessed as UDP-MurNAc-depsipeptide profile at 3 ug/ml […]. It is filed as functional. In short, it runs like this: as §3
Experiment [24] relates to Enterococcus faecalis. Kind of experiment: Induction of VanX activity in Enterococcus faecalis BM4110 expressing Van A gene by high-performance liquid chromatography. It is filed as functional, organism-based.
Experiment [25] relates to Enterococcus faecalis. Kind of experiment: Induction of VanA activity in Enterococcus faecalis ATCC 51575 expressing Van B gene assessed as UDP-MurNAc-tetrapeptide profile at 16 ug/ml […]. It is filed as functional. Put shortly: as §3
In experiment [26] the test system is Enterococcus faecalis. As to the kind of experiment: Induction of VanX activity in Enterococcus faecalis ATCC 51575 expressing Van B gene by high-performance liquid chromatography. It is filed as functional, organism-based.
For experiment [27], the system named is Enterococcus faecalis. Kind of experiment: Induction of VanA activity in vancomycin susceptible Enterococcus faecalis BM4110 harboring Van A gene assessed as UDP-MurNAc-tetrapeptide profile at 64 ug/ml […]. It is filed as functional. In short, it runs like this: as §3
In experiment [28] the test system is Enterococcus faecalis. Kind of experiment: Induction of VanX activity in Enterococcus faecalis ATCC 51299 expressing Van B gene by high-performance liquid chromatography. It is filed as functional, organism-based.
Experiment [29] deals with Enterococcus faecalis. As to the kind of experiment: Induction of VanA activity in vancomycin susceptible Enterococcus faecalis BM4110 assessed as UDP-MurNAc-pentapeptide profile at 1 ug/ml […]. It is filed as functional. In short, it runs like this:
as §3

The test system of experiment [30] is Enterococcus faecium. Kind of experiment: Induction of VanA activity in Enterococcus faecium ATCC 51559 expressing Van A gene assessed as UDP-MurNAc-tetrapeptide profile at 64 ug/ml […]. It is filed as functional. In short, it runs like this:
as §3

The subject of experiment [31] is Enterococcus faecalis. Kind of experiment: Induction of VanA activity in Enterococcus faecalis ATCC 51299 expressing Van B gene assessed as UDP-MurNAc-pentapeptide profile at 3 ug/ml […]. It is filed as functional. Put shortly: as §3
The test system of experiment [32] is Enterococcus faecalis. As to the kind of experiment: Induction of VanA activity in Enterococcus faecalis ATCC 51299 expressing Van B gene assessed as UDP-MurNAc-tetrapeptide profile at 3 ug/ml […]. It is filed as functional. In short, it runs like this:
as §3

Experiment [33] concerns Enterococcus faecalis. As to the kind of experiment: Induction of VanX activity in Enterococcus faecalis ATCC 51575 expressing Van B gene assessed as UDP-MurNAc-depsipeptide profile at 16 ug/ml […]. It is filed as functional. Put shortly: as §3

As for `CCCCCCCCCCNCCN[C@@]1(C)C[C@H](O[C@H]2[C@H](Oc3c4cc5cc3Oc3ccc(cc3Cl)[C@@H](O)[C@@H](NC(=O)[C@@H](CC(C)C)NC)C(=O)N[C@@H](CC(N)=O)C(=O)N[C@H]5C(=O)N[C@H]3C(=O)N[C@H](C(=O)N[C@H](C(=O)O)c5cc(O)c(CNCP(=O)(O)O)c(O)c5-c5cc3ccc5O)[C@H](O)c3ccc(c(Cl)c3)O4)O[C@H](CO)[C@@H](O)[C@@H]2O)O[C@@H](C)[C@H]1O` [TELAVANCIN], the Activity was 100% in the experiment on Enterococcus faecalis [1]; 100% with Enterococcus faecalis [2]; 100% in the experiment with Enterococcus faecalis [3]; 52% in the experiment with Enterococcus faecium [6]; 40% with Enterococcus faecium [7]; 26% in the experiment on Enterococcus faecalis [10]. For the same compound, the Activity worked out at 8% in the experiment on Enterococcus faecium [12] and 74% in the experiment with Enterococcus faecalis [14]. For the same compound, the MIC against Enterococcus faecium [4] amounted to 8 µg/mL (≈ 4.56 µM); with Enterococcus faecalis [8], 1 µg/mL (≈ 0.57 µM); in the experiment on Enterococcus faecalis [13], 0.5 µg/mL (≈ 0.285 µM); against Enterococcus faecalis [15], 1 µg/mL (≈ 0.57 µM); in the experiment on Enterococcus faecalis [16] it was 8 µg/mL (≈ 4.56 µM). The result in the experiment on Enterococcus faecalis [5] and in the experiment on Enterococcus faecalis [11] was inactive. Also, the “fold change (FC)” value with Enterococcus faecalis [9] was determined as 4; with Enterococcus faecalis [17], 6.
In the case of `CN[C@H](CC(C)C)C(=O)N[C@H]1C(=O)N[C@@H](CC(N)=O)C(=O)N[C@H]2C(=O)N[C@H]3C(=O)N[C@H](C(=O)N[C@H](C(=O)O)c4cc(O)cc(O)c4-c4cc3ccc4O)[C@H](O)c3ccc(c(Cl)c3)Oc3cc2cc(c3O[C@@H]2O[C@H](CO)[C@@H](O)[C@H](O)[C@H]2O[C@H]2C[C@](C)(N)[C@H](O)[C@H](C)O2)Oc2ccc(cc2Cl)[C@H]1O` [VANCOMYCIN], the Activity result is “Dose-dependent effect” with Enterococcus faecium [18]; 73% in the experiment on Enterococcus faecalis [19]; 10% in the experiment on Enterococcus faecalis [20]; 59% in the experiment with Enterococcus faecium [22]; 75% with Enterococcus faecalis [23]; “Dose-dependent effect” in the experiment on Enterococcus faecalis [24]. For the same compound, the Activity amounted to 4% in the experiment with Enterococcus faecalis [25]; 27% with Enterococcus faecalis [27]; 100% in the experiment on Enterococcus faecalis [29]; 41% with Enterococcus faecium [30]; 19% in the experiment with Enterococcus faecalis [31]; 6% in the experiment with Enterococcus faecalis [32]. In addition, in the experiment on Enterococcus faecalis [33], the Activity stood at 86%. The compound further gave a Ki in [21] of 62 µM. In addition, the MIC in the experiment on Enterococcus faecalis [8] was 16 µg/mL (≈ 11 µM); in the experiment with Enterococcus faecalis [13], 256 µg/mL (≈ 177 µM); in the experiment with Enterococcus faecalis [15], 2 µg/mL (≈ 1.38 µM); in the experiment with Enterococcus faecalis [16] it was 1020 µg/mL (≈ 707 µM). The outcome in the experiment on Enterococcus faecalis [26] and in the experiment on Enterococcus faecalis [28] was Active.
